Data on 18 molecules can be found in ChEMBL document CHEMBL1129366, “Novel selective PDE IV inhibitors as antiasthmatic agents. Synthesis and biological activities of a series of 1-aryl-2,3-bis(hydroxymethyl)naphthalene lignans” (J Med Chem, 1996).

Test [1] deals with Cavia porcellus. Put plainly: Reduced histamine-induced bronchoconstriction in anesthetized guinea pig at 0.03 mg/kg intravenous dose. Format: functional.
The subject of test [2] is Cavia porcellus. Put plainly: Reduced histamine-induced bronchoconstriction in anesthetized guinea pig at 0.1 mg/kg intravenous dose. Format: functional.
Test [3] concerns Cavia porcellus. Put plainly: Reduced histamine-induced bronchoconstriction in anesthetized guinea pig at 0.3 mg/kg intravenous dose. The format is functional.
Test [4] concerns Cavia porcellus. Put plainly: Change in heart rate in guinea pigs after 0.1 mg/kg intravenous dose. The format is functional. In short, it runs like this:
(§1)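 Anesthetized guinea pigs in the histamine bronchospasm setup, with spontaneous breathing abolished by gallamine triethiodide (5 mg/kg iv). Heart rate was taken by cardiography triggered on the ECG R wave (standard limb lead II). Test agent was suspended in saline with Tween 80 and given iv 1 min before histamine. The value is the post-dose rate minus the basal rate (basal 230–330 beats/min).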

Test [5] relates to Cavia porcellus. Put plainly: Change in heart rate in guinea pigs after 0.03 mg/kg intravenous dose. Format: functional. In short, it runs like this:
as §1

Test [6] relates to Cavia porcellus. Put plainly: Change in heart rate in guinea pigs after 0.3 mg/kg intravenous dose. Format: functional. In short, it runs like this: as §1
Test [7] deals with T1, Phosphodiesterase 3 (Homo sapiens, UniProt Q14432+Q13370). Put plainly: Inhibition in vitro of Phosphodiesterase 3 isolated from guinea pig cardiac ventricle. Format: protein assay, Cavia porcellus. The conditions noted are these: target entry is the homologue from another species. In short, it runs like this: (§2)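 PDEs came from guinea pig cardiac ventricle (types I, III) and lung (types IV, V). Tissue was homogenized at pH 6.5 with protease inhibitors and spun at 25000G, and the supernatant was run on DEAE-Sephacrose with a 50–1000 mM sodium acetate gradient. Assay: 40 mM Tris-HCl pH 8.0, 5 mM MgCl2, 4 mM 2-mercaptoethanol, 1.0 μM [3H]cAMP or [3H]cGMP, 20 min at 30 °C, substrate hydrolysis ≤20%. Triplicates at 3–4 inhibitor levels; IC50 read graphically.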

In another test the target is Phosphodiesterase 4 (Homo sapiens, UniProt P27815+Q08499+Q07343+Q08493). Put plainly: Inhibition in vitro of Phosphodiesterase 4 activity isolated from guinea pig lung. Format: protein assay, Cavia porcellus. Particulars: target entry is the homologue from another species. In a few lines:
as §2

Test [8] concerns the target Phosphodiesterase 1 (Cavia porcellus). Put plainly: Inhibition in vitro of Phosphodiesterase 1 isolated from guinea pig cardiac ventricle.
Test [9] deals with Cavia porcellus. Put plainly: Inhibition of histamine-induced bronchoconstriction in anesthetized guinea pig at 0.03 mg/kg intravenous dose.
For test [10], the system named is Cavia porcellus. Put plainly: Inhibition of antigen-induced bronchoconstriction in anesthetized guinea pig at 3 mg/kg intravenous dose. Format: functional.
The subject of test [11] is Cavia porcellus. Put plainly: Reduced histamine-induced bronchoconstriction in anesthetized guinea pig at 1 mg/kg intravenous dose. The format is functional. In short, it runs like this:
(§3)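 Anesthetized guinea pigs immobilized with gallamine triethiodide (5 mg/kg iv) and artificially ventilated. Histamine dihydrochloride (2 μg/kg) given iv via the lateral saphenous vein at 10 min intervals. Compound suspended in saline with Tween 80, given iv 1 min before histamine. Pulmonary inflation pressure recorded as the bronchospasm index; result expressed as percent inhibition of histamine-induced bronchoconstriction.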

For test [12], the system named is Cavia porcellus. Put plainly: Change in heart rate in guinea pigs after 1 mg/kg intravenous dose. Format: functional. In a few lines:
as §1

Test [13] deals with Cavia porcellus. Put plainly: Inhibition of histamine-induced bronchoconstriction in anesthetized guinea pig at 3 mg/kg intravenous dose.
For test [14], the system named is Cavia porcellus. Put plainly: (§4) Inhibition of antigen-induced bronchoconstriction in anesthetized guinea pig at 0.1 mg/kg intravenous dose. Format: functional.
The subject of test [15] is Cavia porcellus. Put plainly: Change in heart rate in guinea pigs after 3 mg/kg intravenous dose. The format is functional. In a few lines:
as §1

For test [16], the system named is Cavia porcellus. Put plainly: Change in guinea pig heart rate after intravenous administration of 0.1 mg/kg. Format: functional. In a few lines: as §1
Test [17] has as its system Cavia porcellus. The description is as §4. Format: functional. The source holds these as a separate data set.
The subject of test [18] is Cavia porcellus. Put plainly: Reduced histamine-induced bronchoconstriction in anesthetized guinea pig at 3 mg/kg intravenous dose. The format is functional. In short, it runs like this:
as §3

A further test deals with Phosphodiesterase 1 (Homo sapiens, UniProt P54750+Q01064+Q14123). Put plainly: Inhibition of Phosphodiesterase 1 from guinea pig cardiac ventricle. The format is protein assay, Cavia porcellus. Particulars: target entry is the homologue from another species. In a few lines: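 PDE I pooled from DEAE-Sepharose fractions of guinea pig cardiac ventricle homogenate (pH 6.5 buffer with protease inhibitors, sodium acetate gradient). Assay buffer 40 mM Tris-HCl pH 8.0, 5 mM MgCl2, 4 mM 2-mercaptoethanol. Substrate [3H]cAMP or [3H]cGMP at 1.0 μM, hydrolysis kept ≤20%. Run 20 min at 30 °C, inhibitors in DMSO. Triplicates at 3–4 concentrations, IC50 read graphically from means.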

The target in test [19] is T1, Phosphodiesterase 3. Put plainly: Inhibition of Phosphodiesterase 3 from guinea pig cardiac ventricle. Particulars: target entry is the homologue from another species. Format: protein assay, Cavia porcellus. In short, it runs like this: as §2
Test [20] is described as follows: Inhibition of Phosphodiesterase 5 from guinea pig lung. Details: species or system Cavia porcellus. In short, it runs like this: as §2
A short description of test [21]: Inhibition of Phosphodiesterase 4 from guinea pig lung. Details: species or system Cavia porcellus. In a few lines:
as §2

Test [22] concerns Cavia porcellus. Put plainly: Inhibition of histamine-induced bronchoconstriction in anesthetized guinea pig at 0.1 mg/kg intravenous dose.

As usually defined, the IC50 is the midpoint of a concentration-inhibition curve. Lower therefore signals greater potency in that assay. Broadly, the ED50 is the midpoint of the dose-response relation. A high value points to a need for a large dose.

Where “and” joins values, the source holds several entries; their conditions need not be identical. Identical values can stand only once.

As for `COc1cc2cc(CO)c(CO)c(-c3cc(OC)c(OC)c(S(C)(=O)=O)c3)c2cc1OC`, the Reduction is 34% with Cavia porcellus [1], 57% in the test with Cavia porcellus [2] and 71% in the test with Cavia porcellus [3]. The Heart rate with Cavia porcellus [4] is on record as 1 beats min-1; with Cavia porcellus [5] it was 3 beats min-1; with Cavia porcellus [6], -7 beats min-1. Also, the figures for the half-maximal inhibitory concentration (IC50) (against Phosphodiesterase 3 [7]; against Phosphodiesterase 4; in test [8]) were 0.09 µM, 0.05 µM and 100 µM, respectively. Besides, it took a dose of 0.093 mg/kg to reach the 50% effect level with Cavia porcellus [9] (ED50).

With `CCOc1cc2cc(CO)c(CO)c(-c3cc(N)c(OC)c(OC)c3)c2cc1OCC.Cl`, the median effective dose (ED50) in the test with Cavia porcellus [10] is over 10 mg/kg; with Cavia porcellus [13] it was 0.39 mg/kg. Further, the Reduction is 45% and 90% in the test on Cavia porcellus [3] (0.3 mg/kg); 69% in the test with Cavia porcellus [11]. In the test on Cavia porcellus [12], this molecule showed a Heart rate of 1 beats min-1. Also, the IC50 against Phosphodiesterase 3 [7] was determined as 20 µM; at Phosphodiesterase 4 it was 0.05 µM; in test [8] it was 50 µM.

`COc1cc2cc(CO)c(CO)c(-c3cc(OC)c(OC)c(C(=O)N(C)C)c3)c2cc1OC`: the figures for the Reduction in the test on Cavia porcellus [1], in the test with Cavia porcellus [2] and in the test on Cavia porcellus [3] were 59%, 83% and 69%, respectively. Further, the Heart rate stood at 28 beats min-1 in the test with Cavia porcellus [4], 1 beats min-1 with Cavia porcellus [5] and 50 beats min-1 in the test on Cavia porcellus [6]. Further, the half-maximal inhibitory concentration (IC50) against Phosphodiesterase 3 [7] was 0.06 µM; against Phosphodiesterase 4, 0.005 µM; in test [8] it was over 100 µM. In the test on Cavia porcellus [9], this molecule came in with a median effective dose (ED50) of 0.03 mg/kg.

For the molecule `COc1ccc2c(-c3cc(OC)c(OC)c(OC)c3)c(CO)c(CO)cc2c1`, the concentration for half-maximal inhibition (IC50) was 20 µM against Phosphodiesterase 3 [7], 40 µM on Phosphodiesterase 4 and 30 µM in test [8].

As for `CCCCn1ccc(-c2c(CO)c(CO)cc3cc(OCC)c(OCC)cc23)cc1=O`, the Reduction with Cavia porcellus [3] amounted to 47%. This molecule also displayed a Heart rate with Cavia porcellus [6] of -5 beats min-1. In addition, the figures for the half-maximal inhibitory concentration (IC50) against Phosphodiesterase 3 [7] and against Phosphodiesterase 4 were 50 µM and 0.03 µM, respectively.

For `COc1cc2cc(CO)c(CO)c(-c3cc(NC(C)=O)c(OC)c(OC)c3)c2cc1OC`, the IC50 at Phosphodiesterase 3 [7] was found to be 2 µM; on Phosphodiesterase 4 it was 0.07 µM; in test [8], 100 µM.

With `CCOc1cc2cc(CO)c(CO)c(-c3ccn(CCOC)c(=O)c3)c2cc1OCC`, the results for the ED50 in the test with Cavia porcellus [14] and in the test on Cavia porcellus [17] were 0.08 mg/kg and 2.3 mg/kg, respectively. For the same molecule, the Heart rate in the test with Cavia porcellus [15], in the test on Cavia porcellus [6] and with Cavia porcellus [16] was 5 beats min-1 throughout. Further, the Reduction in the test with Cavia porcellus [2] is 60%; in the test on Cavia porcellus [3], 92%. Moreover, the half-inhibitory concentration (IC50) on Phosphodiesterase 3 [7] is 57 µM; against Phosphodiesterase 4, 0.057 µM.

Turning to `COc1cc2cc(CO)c(CO)cc2cc1OC`, the IC50 against Phosphodiesterase 3 [7] is over 100 µM; against Phosphodiesterase 4 it was 20 µM; in [8], over 100 µM.

The molecule `COCCn1ccc(-c2c(CO)c(CO)cc3cc(OC)c(OC)cc23)cc1=O` showed a 50% effective dose (ED50) in the test with Cavia porcellus [14] of 0.16 mg/kg. The Reduction with Cavia porcellus [2] amounted to 34%; in the test on Cavia porcellus [18], 70%. Moreover, the Heart rate with Cavia porcellus [4] is 1 beats min-1; in the test with Cavia porcellus [6], 3 beats min-1. Further, the IC50 was determined as 14 µM at Phosphodiesterase 3 [7] and 0.5 µM at Phosphodiesterase 4.

For `COc1ccc(-c2c(CO)c(CO)cc3cc(OC)c(OC)cc23)cc1OC`, the IC50 on Phosphodiesterase 3 [7] is 1 µM; against Phosphodiesterase 4 it was 0.2 µM.

Regarding `COc1ccc(C2CNC(=O)C2)cc1OC1CCCC1` (centres undefined) [ROLIPRAM], the figures for the median effective dose (ED50) with Cavia porcellus [14] and in the test on Cavia porcellus [22] were 19 mg/kg and 0.01 mg/kg, respectively. Also, the Reduction in the test with Cavia porcellus [2] is listed as 79%; in the test on Cavia porcellus [11], 72%. Moreover, the results for the Heart rate in the test on Cavia porcellus [4] and in the test on Cavia porcellus [12] were 9 beats min-1 and 3 beats min-1, respectively. For the same molecule, the IC50 at Phosphodiesterase 1 was over 100 µM; at Phosphodiesterase 3 [19], over 100 µM; in test [20] it was over 100 µM; in test [21], 1.9 µM.

In the case of `COc1cc2cc3c(c(-c4cc(OC)c(OC)c(OC)c4)c2cc1OC)C(=O)OC3`, on Phosphodiesterase 4, the half-inhibitory concentration (IC50) is 0.5 µM.

In the case of `COc1cc2cc(CO)c(CO)c(Cc3cc(OC)c(OC)c(OC)c3)c2cc1OC`, the figures for the IC50 (at Phosphodiesterase 3 [7]; against Phosphodiesterase 4; in [8]) were 8 µM, 5 µM and 40 µM, respectively.

On to `COc1cc2cc(CO)c(CO)c(-c3ccn(C)c(=O)c3)c2cc1OC`, for which the IC50 amounted to 20 µM against Phosphodiesterase 3 [7] and 0.6 µM against Phosphodiesterase 4.

In the test on Cavia porcellus [15], `COc1cc2cc(CO)c(CO)c(-c3cc(OC)c(OC)c(OC)c3)c2cc1OC` yielded a Delta beats/min of 79. In the test with Cavia porcellus [18], this molecule registered a Reduction of 89%. The IC50 was 0.9 µM against Phosphodiesterase 3 [7], 0.3 µM against Phosphodiesterase 4 and 60 µM in test [8].

As for `COc1cc2cc(CO)c(CO)c(C3=CC=NC(=O)C3)c2cc1OC`, the IC50 against Phosphodiesterase 3 [7] was 20 µM; at Phosphodiesterase 4, 0.2 µM; in [8], over 100 µM.

For the molecule `CCOc1cc2cc(CO)c(CO)c(-c3ccn(CCOC)c(=O)c3)c2cc1OC`, the results for the Heart rate in the test on Cavia porcellus [15], with Cavia porcellus [12] and with Cavia porcellus [6] were 6 beats min-1, 7 beats min-1 and 4 beats min-1, respectively. For the same molecule, the Reduction in the test on Cavia porcellus [3] stood at 30%; with Cavia porcellus [11], 76%; in the test with Cavia porcellus [18] it was 98%. Besides, the IC50 against Phosphodiesterase 3 [7] was 7 µM; at Phosphodiesterase 4, 0.45 µM.

For `COc1cc(-c2c(CO)c(CO)cc3cc4c(cc23)OCO4)cc(OC)c1OC`, the half-inhibitory concentration (IC50) at Phosphodiesterase 3 [7] was over 100 µM; against Phosphodiesterase 4 it was over 30 µM; in [8], over 100 µM.
